System: U2OS
Experiment: Multiplex assay against U2OS
Format: toxicity, cell-based
Details: human
Outline: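 Live cells carried four stains from seeding: Hoechst33342, BioTracker Green Microtubule Cytoskeleton Dye, MitoTracker Red and Annexin V Alexa Fluor 680. They were imaged on a CQ1 microscope at 37°C and 5% CO2 after compound addition. Using CellPathfinder machine-learning gating, cells were split into Hoechst high-intensity objects or normal cells, normal cells into healthy, pyknosed or fragmented nuclei, and pyknosed cells into mitotic or apoptotic; tubulin, mitochondrial-mass and membrane-permeability phenotypes are per cents of healthy-nucleus cells.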

[1] = 12 h, 1 µM, compound concentration 1 uM, replicate 1
[2] = 12 h, 1 µM, compound concentration 1 uM, replicate 2
[3] = 12 h, 10 µM, compound concentration 10 uM, replicate 1
[4] = 12 h, 10 µM, compound concentration 10 uM, replicate 2
[5] = 24 h, 1 µM, compound concentration 1 uM, replicate 1
[6] = 24 h, 1 µM, compound concentration 1 uM, replicate 2
[7] = 24 h, 10 µM, compound concentration 10 uM, replicate 1
[8] = 24 h, 10 µM, compound concentration 10 uM, replicate 2
[9] = 48 h, 1 µM, compound concentration 1 uM, replicate 1
[10] = 48 h, 1 µM, compound concentration 1 uM, replicate 2
[11] = 48 h, 10 µM, compound concentration 10 uM, replicate 1
[12] = 48 h, 10 µM, compound concentration 10 uM, replicate 2

Cl.Clc1ccc2nsnc2c1NC1=NCCN1 [TIZANIDINE HYDROCHLORIDE]
Population Apoptotic (%) [1]: 82%
Population Fragmented Nuclei (%) [1]: 20%
Population Healthy Nuclei (%) [1]: 73%
Population Hoechst High Intensity Objects (%) [1]: 2%
Population Membrane Permeable-Phenotype (%) [1]: 6%
Population Mitochondria Different-Phenotype (%) [1]: 1%
Population Mitotic Cells (%) [1]: 17%
Population Normal (%) [1]: 97%
Population Pyknosed Nuclei (%) [1]: 5%
Population Tubulin-Different-Phenotype (%) [1]: 2%
Total Cell Count [1]: 306
Population Apoptotic (%) [2]: 85%
Population Fragmented Nuclei (%) [2]: 10%
Population Healthy Nuclei (%) [2]: 78%
Population Hoechst High Intensity Objects (%) [2]: 1%
Population Membrane Permeable-Phenotype (%) [2]: 3%
Population Mitochondria Different-Phenotype (%) [2]: 2%
Population Mitotic Cells (%) [2]: 14%
Population Normal (%) [2]: 98%
Population Pyknosed Nuclei (%) [2]: 10%
Population Tubulin-Different-Phenotype (%) [2]: 3%
Total Cell Count [2]: 140
Population Apoptotic (%) [3]: 77%
Population Fragmented Nuclei (%) [3]: 31%
Population Healthy Nuclei (%) [3]: 61%
Population Hoechst High Intensity Objects (%) [3]: 2%
Population Membrane Permeable-Phenotype (%) [3]: 7%
Population Mitochondria Different-Phenotype (%) [3]: 2%
Population Mitotic Cells (%) [3]: 22%
Population Normal (%) [3]: 97%
Population Pyknosed Nuclei (%) [3]: 6%
Population Tubulin-Different-Phenotype (%) [3]: 2%
Total Cell Count [3]: 280
Population Apoptotic (%) [4]: 90%
Population Fragmented Nuclei (%) [4]: 22%
Population Healthy Nuclei (%) [4]: 66%
Population Membrane Permeable-Phenotype (%) [4]: 14%
Population Mitochondria Different-Phenotype (%) [4]: 7%
Population Mitotic Cells (%) [4]: 10%
Population Pyknosed Nuclei (%) [4]: 10%
Population Tubulin-Different-Phenotype (%) [4]: 15%
Total Cell Count [4]: 98
Population Apoptotic (%) [5]: 90%
Population Fragmented Nuclei (%) [5]: 19%
Population Healthy Nuclei (%) [5]: 72%
Population Hoechst High Intensity Objects (%) [5]: 0%
Population Membrane Permeable-Phenotype (%) [5]: 4%
Population Mitochondria Different-Phenotype (%) [5]: 2%
Population Mitotic Cells (%) [5]: 9%
Population Normal (%) [5]: 99%
Population Pyknosed Nuclei (%) [5]: 8%
Population Tubulin-Different-Phenotype (%) [5]: 5%
Total Cell Count [5]: 381
Population Apoptotic (%) [6]: 89%
Population Fragmented Nuclei (%) [6]: 15%
Population Healthy Nuclei (%) [6]: 73%
Population Hoechst High Intensity Objects (%) [6]: 4%
Population Membrane Permeable-Phenotype (%) [6]: 7%
Population Mitochondria Different-Phenotype (%) [6]: 4%
Population Mitotic Cells (%) [6]: 10%
Population Normal (%) [6]: 95%
Population Pyknosed Nuclei (%) [6]: 11%
Population Tubulin-Different-Phenotype (%) [6]: 6%
Total Cell Count [6]: 172
Population Apoptotic (%) [7]: 65%
Population Fragmented Nuclei (%) [7]: 29%
Population Healthy Nuclei (%) [7]: 62%
Population Hoechst High Intensity Objects (%) [7]: 2%
Population Membrane Permeable-Phenotype (%) [7]: 4%
Population Mitochondria Different-Phenotype (%) [7]: 1%
Population Mitotic Cells (%) [7]: 34%
Population Normal (%) [7]: 97%
Population Pyknosed Nuclei (%) [7]: 8%
Population Tubulin-Different-Phenotype (%) [7]: 1%
Total Cell Count [7]: 327
Population Apoptotic (%) [8]: 86%
Population Fragmented Nuclei (%) [8]: 25%
Population Healthy Nuclei (%) [8]: 61%
Population Membrane Permeable-Phenotype (%) [8]: 12%
Population Mitochondria Different-Phenotype (%) [8]: 7%
Population Mitotic Cells (%) [8]: 13%
Population Pyknosed Nuclei (%) [8]: 13%
Population Tubulin-Different-Phenotype (%) [8]: 11%
Total Cell Count [8]: 118
Population Apoptotic (%) [9]: 86%
Population Fragmented Nuclei (%) [9]: 11%
Population Healthy Nuclei (%) [9]: 80%
Population Hoechst High Intensity Objects (%) [9]: 1%
Population Membrane Permeable-Phenotype (%) [9]: 2%
Population Mitochondria Different-Phenotype (%) [9]: 1%
Population Mitotic Cells (%) [9]: 13%
Population Normal (%) [9]: 98%
Population Pyknosed Nuclei (%) [9]: 7%
Population Tubulin-Different-Phenotype (%) [9]: 2%
Total Cell Count [9]: 512
Population Apoptotic (%) [10]: 90%
Population Fragmented Nuclei (%) [10]: 17%
Population Healthy Nuclei (%) [10]: 74%
Population Hoechst High Intensity Objects (%) [10]: 3%
Population Membrane Permeable-Phenotype (%) [10]: 5%
Population Mitochondria Different-Phenotype (%) [10]: 2%
Population Mitotic Cells (%) [10]: 9%
Population Normal (%) [10]: 96%
Population Pyknosed Nuclei (%) [10]: 8%
Population Tubulin-Different-Phenotype (%) [10]: 3%
Total Cell Count [10]: 260
Population Apoptotic (%) [11]: 93%
Population Fragmented Nuclei (%) [11]: 18%
Population Healthy Nuclei (%) [11]: 75%
Population Hoechst High Intensity Objects (%) [11]: 2%
Population Membrane Permeable-Phenotype (%) [11]: 5%
Population Mitochondria Different-Phenotype (%) [11]: 1%
Population Mitotic Cells (%) [11]: 6%
Population Normal (%) [11]: 97%
Population Pyknosed Nuclei (%) [11]: 6%
Population Tubulin-Different-Phenotype (%) [11]: 3%
Total Cell Count [11]: 459
Population Apoptotic (%) [12]: 76%
Population Fragmented Nuclei (%) [12]: 22%
Population Healthy Nuclei (%) [12]: 65%
Population Hoechst High Intensity Objects (%) [12]: 4%
Population Membrane Permeable-Phenotype (%) [12]: 15%
Population Mitochondria Different-Phenotype (%) [12]: 5%
Population Mitotic Cells (%) [12]: 23%
Population Normal (%) [12]: 95%
Population Pyknosed Nuclei (%) [12]: 11%
Population Tubulin-Different-Phenotype (%) [12]: 7%
Total Cell Count [12]: 149

Reference: ChEMBL document CHEMBL5058577, “EUbOPEN Chemogenomics Library 2 (Multiplex)” (2022)
